# From ChEMBL document CHEMBL1255376, “Comparative surveillance study of telavancin activity against recently collected gram-positive clinical isolates from across the United States” (2008)
# What was measured:
# Type in all cases: functional
# Streptococcus sp. [1] = test: Antibacterial activity against Streptococcus sp. clinical isolate by broth microdilution method
# Summary of the method: (§1)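 MIC by CLSI broth microdilution in frozen microtiter trays holding serial dilutions of each agent, prepared from standard laboratory powders. Comparator susceptibility interpreted with CLSI breakpoints.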
# Mammaliicoccus sciuri = test: Antibacterial activity against methicillin-resistant coagulase-negative Staphylococcus sciuri clinical isolate by broth microdilution method
# Summary of the method: (§2)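 MICs by CLSI broth microdilution in frozen trays pre-loaded with serial dilutions of each agent. Quality-control strains run in parallel: E. faecalis ATCC 29212 and ATCC 51299, S. aureus ATCC 29213, S. pneumoniae ATCC 49619. Comparator susceptibility categories follow CLSI breakpoints. Methicillin resistance in staphylococci assigned from the oxacillin MIC.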
# Staphylococcus hominis = test: Antibacterial activity against methicillin-susceptible coagulase-negative Staphylococcus hominis clinical isolate by broth microdilution method; summary of the method: as §2
# Staphylococcus cohnii [2] = test: Antibacterial activity against methicillin-resistant coagulase-negative Staphylococcus cohnii clinical isolate by broth microdilution method; summary of the method: as §2
# Enterococcus faecalis [3] = test: Antibacterial activity against vancomycin- and teichoplanin-nonsusceptible Enterococcus faecalis clinical isolate by broth microdilution method; summary of the method: as §2
# Enterococcus faecium = test: Antibacterial activity against vancomycin-susceptible Enterococcus faecium clinical isolate by broth microdilution method
# Summary of the method: (§3)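 MIC by CLSI broth microdilution in frozen microtiter trays holding serial dilutions of each agent, prepared from standard laboratory powders. E. faecalis ATCC 29212 and ATCC 51299, S. aureus ATCC 29213 and S. pneumoniae ATCC 49619 run in parallel as quality-control strains. Comparator susceptibility interpreted with CLSI breakpoints.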
# Staphylococcus capitis [4] = test: Antibacterial activity against daptomycin-nonsusceptible Staphylococcus capitis isolate 1285355 by broth microdilution method; summary of the method: as §3
# Streptococcus agalactiae = test: Antibacterial activity against Streptococcus agalactiae clinical isolate by broth microdilution method; summary of the method: as §3
# Staphylococcus simulans = test: Antibacterial activity against methicillin-susceptible coagulase-negative Staphylococcus simulans clinical isolate by broth microdilution method; summary of the method: as §2
# [5] = test system: Streptococcus constellatus; test: Antibacterial activity against Streptococcus constellatus clinical isolate by broth microdilution method; summary of the method: as §3
# Staphylococcus warneri = test: Antibacterial activity against methicillin-resistant coagulase-negative Staphylococcus warneri clinical isolate by broth microdilution method; summary of the method: as §2
# [6] = test system: Staphylococcus saprophyticus; test: Antibacterial activity against methicillin-susceptible coagulase-negative Staphylococcus saprophyticus clinical isolate by broth microdilution method; summary of the method: as §2
# Staphylococcus capitis [7] = test: Antibacterial activity against methicillin-resistant coagulase-negative Staphylococcus capitis clinical isolate by broth microdilution method; summary of the method: as §2
# Streptococcus equinus = test: Antibacterial activity against Streptococcus bovis clinical isolate by broth microdilution method; summary of the method: as §3
# Streptococcus mitis = test: Antibacterial activity against Streptococcus mitis clinical isolate by broth microdilution method; summary of the method: as §3
# Staphylococcus aureus [8] = test: Antibacterial activity against methicillin-resistant Staphylococcus aureus clinical isolate by broth microdilution method; summary of the method: as §2
# [9] = test system: Streptococcus intermedius; test: Antibacterial activity against Streptococcus intermedius clinical isolate by broth microdilution method; summary of the method: as §3
# Staphylococcus aureus [10] = test: Antibacterial activity against methicillin-susceptible Staphylococcus aureus clinical isolate by broth microdilution method; summary of the method: as §2
# Enterococcus faecalis [11] = test: Antibacterial activity against vancomycin-susceptible Enterococcus faecalis clinical isolate by broth microdilution method; summary of the method: as §2
# Streptococcus sp. [12] = test: Antibacterial activity against Streptococcus sp. Group F clinical isolate by broth microdilution method; summary of the method: as §1
# [13] = Antibacterial activity against Streptococcus sp. Group C clinical isolate by broth microdilution method; summary of the method: as §3
# Staphylococcus cohnii [14] = test: Antibacterial activity against methicillin-susceptible coagulase-negative Staphylococcus cohnii clinical isolate by broth microdilution method; summary of the method: as §2
# Staphylococcus aureus [15] = test: Antibacterial activity against daptomycin-nonsusceptible Staphylococcus aureus isolate 1171063 by broth microdilution method; summary of the method: as §2
# Enterococcus faecalis [16] = test: Antibacterial activity against vancomycin-resistant and teichoplanin-susceptible Enterococcus faecalis clinical isolate by broth microdilution method; summary of the method: as §2
compound,measurement,setting,value
CCCCCCCCCC(=O)N[C@@H](Cc1c[nH]c2ccccc12)C(=O)N[C@H](CC(N)=O)C(=O)N[C@@H](CC(=O)O)C(=O)N[C@@H]1C(=O)NCC(=O)N[C@@H](CCCN)C(=O)N[C@@H](CC(=O)O)C(=O)N[C@H](C)C(=O)N[C@@H](CC(=O)O)C(=O)NCC(=O)N[C@H](CO)C(=O)N[C@@H]([C@H](C)CC(=O)O)C(=O)N[C@@H](CC(=O)c2ccccc2N)C(=O)O[C@@H]1C,MIC90,Streptococcus sp. [1],1 µg/mL
same,MIC50,Mammaliicoccus sciuri,0.5 µg/mL
same,MIC90,Mammaliicoccus sciuri,1 µg/mL
same,MIC50,Staphylococcus hominis,0.5 µg/mL
same,MIC90,Staphylococcus hominis,1 µg/mL
same,MIC50,Staphylococcus cohnii [2],0.5 µg/mL
same,MIC90,Staphylococcus cohnii [2],1 µg/mL
same,MIC,Enterococcus faecalis [3],0.5 µg/mL
same,MIC50,Enterococcus faecalis [3],0.5 µg/mL
same,MIC90,Enterococcus faecalis [3],1 µg/mL
same,MIC50,Enterococcus faecium,2 µg/mL
same,MIC90,Enterococcus faecium,4 µg/mL
same,MIC,Staphylococcus capitis [4],> 1 µg/mL
same,MIC50,Streptococcus agalactiae,0.25 µg/mL
same,MIC90,Streptococcus agalactiae,0.25 µg/mL
same,MIC50,Staphylococcus simulans,0.5 µg/mL
same,MIC90,Staphylococcus simulans,1 µg/mL
same,MIC50,[5],0.25 µg/mL
same,MIC90,[5],1 µg/mL
same,MIC50,Staphylococcus warneri,0.5 µg/mL
same,MIC90,Staphylococcus warneri,1 µg/mL
same,MIC50,[6],0.5 µg/mL
same,MIC90,[6],1 µg/mL
same,MIC50,Staphylococcus capitis [7],0.5 µg/mL
same,MIC90,Staphylococcus capitis [7],1 µg/mL
same,MIC50,Streptococcus equinus,0.25 µg/mL
same,MIC90,Streptococcus equinus,1 µg/mL
same,MIC50,Streptococcus mitis,0.25 µg/mL
same,MIC90,Streptococcus mitis,1 µg/mL
same,MIC50,Staphylococcus aureus [8],0.5 µg/mL
same,MIC90,Staphylococcus aureus [8],0.5 µg/mL
same,MIC50,[9],0.25 µg/mL
same,MIC90,[9],1 µg/mL
same,MIC50,Staphylococcus aureus [10],0.5 µg/mL
same,MIC90,Staphylococcus aureus [10],0.5 µg/mL
same,MIC50,Enterococcus faecalis [11],1 µg/mL
same,MIC90,Enterococcus faecalis [11],1 µg/mL
same,MIC50,Streptococcus sp. [12],0.06 µg/mL
same,MIC90,Streptococcus sp. [12],0.25 µg/mL
same,MIC50,[13],0.06 µg/mL
same,MIC90,[13],0.25 µg/mL
same,MIC50,Staphylococcus cohnii [14],0.5 µg/mL
same,MIC90,Staphylococcus cohnii [14],1 µg/mL
same,MIC,Staphylococcus aureus [15],> 1 µg/mL
same,MIC,Enterococcus faecalis [16],0.5 µg/mL
